# Assay results reported in ChEMBL document CHEMBL4359898, “Pyrazolo-benzothiazole hybrids: Synthesis, anticancer properties and evaluation of antiangiogenic activity using in vitro VEGFR-2 kinase and in vivo transgenic zebrafish model” (Eur J Med Chem, 2019).
# Active and inactive are the calls of the source. The rule behind the calls is not given here.
# Columns and labels:
# [1] = tested on: HT-29; assay: Cytotoxicity against human HT-29 cells assessed as reduction in cell viability incubated for 72 hrs by MTT assay; conditions: HT-29, 72 h
# [2] = tested on: PC-3; assay: Cytotoxicity against human PC3 cells assessed as reduction in cell viability incubated for 72 hrs by MTT assay; conditions: PC-3, 72 h
# [3] = tested on: A549; assay: Cytotoxicity against human A549 cells assessed as reduction in cell viability incubated for 72 hrs by MTT assay; conditions: A549, 72 h
# [4] = tested on: U-87 MG; assay: Cytotoxicity against human U87MG cells assessed as reduction in cell viability incubated for 72 hrs by MTT assay
# [5] = tested on: HEK-293T; assay: Cytotoxicity against HEK293T cells assessed as reduction in cell viability incubated for 72 hrs by MTT assay; conditions: Homo sapiens
# [6] = tested on: PC-3; assay: Inhibition of cell migration in human PC3 cells at 5 uM incubated for 48 hrs by phase contrast microscopy based scratch wound healing assay relative to control; assay type: functional; conditions: PC-3, 48 h
# Outline: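 Confluent PC-3 monolayers were scratched with a pipette tip to leave lanes about 1 mm wide, and debris was washed off with PBS. Cells were given complete medium alone or medium containing […]. Wounds were imaged by phase contrast at time zero and after 48 h.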
# [7] = tested on: PC-3; assay: Cell cycle arrest in human PC3 cells assessed as reduction in S phase population at 1 uM incubated for 48 hrs by propidium iodide staining based flow cytometry; assay type: functional
# [8] = tested on: PC-3; assay: Cell cycle arrest in human PC3 cells assessed as reduction in G2/M phase population at 1 uM incubated for 48 hrs by propidium iodide staining based flow cytometry; assay type: functional
# [9] = tested on: PC-3; assay: Cell cycle arrest in human PC3 cells assessed as accumulation in G0/G1 phase at 1 uM incubated for 48 hrs by propidium iodide based flow cytometry (reference value: 51.3 %); assay type: functional
# [10] = tested on: PC-3; assay: Cell cycle arrest in human PC3 cells assessed as accumulation in G0/G1 phase at 3 uM incubated for 48 hrs by propidium iodide based flow cytometry (reference value: 51.3 %); assay type: functional
# [11] = tested on: PC-3; assay: Cell cycle arrest in human PC3 cells assessed as accumulation in G0/G1 phase at 5 uM incubated for 48 hrs by propidium iodide based flow cytometry (reference value: 51.3 %); assay type: functional
# [12] = tested on: PC-3; assay: Cell cycle arrest in human PC3 cells assessed as accumulation in G0/G1 phase incubated for 48 hrs by propidium iodide based flow cytometry; assay type: functional
# [13] = tested on: PC-3; assay: Induction of apoptosis in human PC3 cells assessed as nuclei condensation incubated for 48 hrs by […] staining based fluorescence microscopy; assay type: functional, cell-based
# Outline: (§1)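 PC-3 cells on coverslips (1 × 10^6 per well) were incubated 48 h with […]. Cells were PBS-washed, 4% paraformaldehyde was added, and they were stained 20 min with […]. After three PBS washes, nuclei were examined by fluorescence microscopy for chromatin condensation and fragmentation.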
# [14] = tested on: PC-3; assay: Induction of apoptosis in human PC3 cells assessed as nuclei fragmentation incubated for 48 hrs by […] staining based fluorescence microscopy; assay type: functional, cell-based; outline: as §1
# [15] = tested on: PC-3; assay: Induction of apoptosis in human PC3 cells at incubated for 48 hrs by […] staining based fluorescence microscopy; assay type: functional, cell-based; outline: as §1
# [16] = tested on: PC-3; assay: Induction of apoptosis in human PC3 cells assessed as mitochondrial membrane potential loss incubated for 48 hrs by JC1 staining based fluorescence microscopy; assay type: functional, cell-based
# Outline: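 PC-3 cells were plated at 5 × 10^5 cells/mL and incubated 48 h with […]. The medium was then replaced with fresh medium containing JC-1 for 20 min. After three PBS washes, red and green fluorescence was imaged, and depolarisation was read as a rise in the green/red ratio.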
# [17] = tested on: PC-3; assay: Induction of apoptosis in human PC3 cells assessed as viable cells at 1 uM incubated for 48 hrs by annexin V FITC and propidium iodide staining based flow cytometry (reference value: 95 %); assay type: functional; conditions: PC-3, 48 h, read-out: Activity
# Outline: (§2)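 PC-3 cells at 1 × 10^6 per well were treated 48 h at […]. Cells were trypsinised, washed in PBS and resuspended in annexin binding buffer. Annexin V-FITC and PI were added for 15 min at room temperature. 10000 cells were analysed by flow cytometry and sorted into quadrants as live, early apoptotic, late apoptotic or necrotic.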
# [18] = tested on: PC-3; assay: Induction of apoptosis in human PC3 cells assessed as early apoptotic cells at 1 uM incubated for 48 hrs by annexin V FITC and propidium iodide staining based flow cytometry (reference value: 2.8 %); assay type: functional; outline: as §2
# [19] = tested on: PC-3; assay: Induction of apoptosis in human PC3 cells assessed as late apoptotic cells at 1 uM incubated for 48 hrs by annexin V FITC and propidium iodide staining based flow cytometry (reference value: 1.2 %); assay type: functional; outline: as §2
# [20] = tested on: PC-3; assay: Induction of apoptosis in human PC3 cells assessed as necrotic cells at 1 uM incubated for 48 hrs by annexin V FITC and propidium iodide staining based flow cytometry (reference value: 1 %); assay type: functional; outline: as §2
# [21] = tested on: PC-3; assay: Induction of apoptosis in human PC3 cells assessed as viable cells at 3 uM incubated for 48 hrs by annexin V FITC and propidium iodide staining based flow cytometry (reference value: 95 %); assay type: functional; conditions: PC-3, 48 h, read-out: Activity; outline: as §2
# [22] = tested on: PC-3; assay: Induction of apoptosis in human PC3 cells assessed as early apoptotic cells at 3 uM incubated for 48 hrs by annexin V FITC and propidium iodide staining based flow cytometry (reference value: 2.8 %); assay type: functional; outline: as §2
# [23] = tested on: PC-3; assay: Induction of apoptosis in human PC3 cells assessed as late apoptotic cells at 3 uM incubated for 48 hrs by annexin V FITC and propidium iodide staining based flow cytometry (reference value: 1.2 %); assay type: functional; outline: as §2
# [24] = tested on: PC-3; assay: Induction of apoptosis in human PC3 cells assessed as necrotic cells at 3 uM incubated for 48 hrs by annexin V FITC and propidium iodide staining based flow cytometry (reference value: 1 %); assay type: functional; outline: as §2
# [25] = tested on: PC-3; assay: Induction of apoptosis in human PC3 cells assessed as viable cells at 5 uM incubated for 48 hrs by annexin V FITC and propidium iodide staining based flow cytometry (reference value: 95 %); assay type: functional; conditions: PC-3, 48 h, read-out: Activity; outline: as §2
# [26] = tested on: PC-3; assay: Induction of apoptosis in human PC3 cells assessed as early apoptotic cells at 5 uM incubated for 48 hrs by annexin V FITC and propidium iodide staining based flow cytometry (reference value: 2.8 %); assay type: functional; outline: as §2
# [27] = tested on: PC-3; assay: Induction of apoptosis in human PC3 cells assessed as late apoptotic cells at 5 uM incubated for 48 hrs by annexin V FITC and propidium iodide staining based flow cytometry (reference value: 1.2 %); assay type: functional; outline: as §2
# [28] = tested on: PC-3; assay: Induction of apoptosis in human PC3 cells assessed as necrotic cells at 5 uM incubated for 48 hrs by annexin V FITC and propidium iodide staining based flow cytometry (reference value: 1 %); assay type: functional; outline: as §2
# [29] = tested on: Danio rerio; assay: Antiangiogenic activity in transgenic fli1a:EGFP-tagged zebrafish embryo assessed as reduction in intersegmental vessel sprouting at 0.1 uM administered from 24 hrs post fertilization and measured after 72 hrs by fluorescence microscopy relative to control; assay type: functional; parameters: scale not given: the % may be the effect or the level left
# Outline: (§3)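 Embryos staged after natural spawning and kept in E3 medium at 28.5 °C. At 1 dpf, 10 embryos per well were placed in E3 containing compound at […] and incubated 72 h at 28.5 °C. Untreated and 1% DMSO vehicle controls were included. Larvae were anaesthetised with 0.01% tricaine and mounted in 1% low-melt agarose. ISVs were imaged in the green channel, and % defective ISVs was counted manually.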
# [30] = tested on: Danio rerio; assay: Antiangiogenic activity in transgenic fli1a:EGFP-tagged zebrafish embryo assessed as reduction in intersegmental vessel sprouting at 0.5 uM administered from 24 hrs post fertilization and measured after 72 hrs by fluorescence microscopy relative to control; assay type: functional; parameters: scale not given: the % may be the effect or the level left; outline: as §3
# [31] = tested on: Danio rerio; assay: Antiangiogenic activity in transgenic fli1a:EGFP-tagged zebrafish embryo assessed as reduction in intersegmental vessel sprouting at 1 uM administered from 24 hrs post fertilization and measured after 72 hrs by fluorescence microscopy relative to control; assay type: functional; parameters: scale not given: the % may be the effect or the level left; outline: as §3
# [32] = tested on: Danio rerio; assay: Antiangiogenic activity in transgenic fli1a:EGFP-tagged zebrafish embryo assessed as reduction in intersegmental vessel sprouting administered from 24 hrs post fertilization and measured after 72 hrs by fluorescence microscopy; assay type: functional, organism-based; outline: as §3
# [33] = tested on: PC-3; assay: Induction of apoptosis in human PC3 cells incubated for 48 hrs by annexin V FITC and propidium iodide staining based flow cytometry; assay type: functional, cell-based; outline: as §2
# [34] = tested on: PC-3; conditions: Homo sapiens, 1 to 5 uM
# [35] = tested on: U-87 MG; conditions: Homo sapiens; U-87MG ATCC
# [36] = tested on: PC-3; conditions: Homo sapiens, 3 uM
# [37] = tested on: Danio rerio; assay: Antiangiogenic activity in transgenic fli1a:EGFP-tagged zebrafish embryo assessed as reduction in intersegmental vessel sprouting at 0.1 to 1 uM administered from 24 hrs post fertilization and measured after 72 hrs by fluorescence microscopy relative to control; assay type: functional; parameters: scale not given: the % may be the effect or the level left; outline: as §3
compound,measurement,setting,value
Cc1ccc2nc(NC(=O)c3cn(-c4ccccc4)nc3-c3ccccc3)sc2c1,IC50,[1],> 50 µM
same,IC50,[2],15.7 µM
same,IC50,[3],26.5 µM
same,IC50,[4],23.2 µM
same,IC50,[5],> 50 µM
Cc1ccc2nc(NC(=O)c3cn(-c4ccccc4)nc3-c3ccc(F)cc3)sc2c1,IC50,[1],22.9 µM
same,IC50,[2],20.5 µM
same,IC50,[3],24.6 µM
same,IC50,[4],> 50 µM
same,IC50,[5],> 50 µM
O=C(Nc1nc2ccc(Cl)cc2s1)c1cn(-c2ccccc2)nc1-c1ccc(F)cc1,IC50,[1],3.32 µM
same,IC50,[2],3.17 µM
same,IC50,[3],3.87 µM
same,IC50,[4],6.77 µM
same,IC50,[5],45.7 µM
same,inhibition at 5 µM,[6],100%
same,Activity,[7],Active
same,Activity,[8],Active
same,Activity,[9],65.5%
same,Activity,[10],74.8%
same,Activity,[11],81.4%
same,Activity,[12],Dose-dependent effect
same,Activity,[13],Dose-dependent effect
same,Activity,[14],Dose-dependent effect
same,Activity,[15],Dose-dependent effect
same,Activity,[16],Dose-dependent effect
same,viability at 1 µM,[17],84.8%
same,Activity,[18],10.4%
same,Activity,[19],3.7%
same,Activity,[20],1.1%
same,viability at 3 µM,[21],77.2%
same,Activity,[22],13.8%
same,Activity,[23],6.9%
same,Activity,[24],2.1%
same,viability at 5 µM,[25],70.9%
same,Activity,[26],16.7%
same,Activity,[27],9.6%
same,Activity,[28],2.8%
same,Activity,[29],16%
same,Activity,[30],47.3%
same,Activity,[31],54.5%
same,Activity,[32],Dose-dependent effect
same,Activity,[33],Dose-dependent effect
same,inhibition,[34],Active
same,inhibition,[35],Active
same,inhibition,[36],Active
COc1ccc2nc(NC(=O)c3cn(-c4ccccc4)nc3-c3ccc(Cl)cc3)sc2c1,IC50,[1],18.6 µM
same,IC50,[2],29.3 µM
same,IC50,[3],31.4 µM
same,IC50,[4],21.2 µM
same,IC50,[5],29.6 µM
O=C(Nc1nc2ccc(Cl)cc2s1)c1cn(-c2ccccc2)nc1-c1ccc(Cl)cc1,IC50,[1],4.55 µM
same,IC50,[2],3.23 µM
same,IC50,[3],4.36 µM
same,IC50,[4],5.87 µM
same,IC50,[5],15.7 µM
Cc1ccc2nc(NC(=O)c3cn(-c4ccccc4)nc3-c3ccc(Cl)cc3)sc2c1,IC50,[1],23.7 µM
same,IC50,[2],14.5 µM
same,IC50,[3],18.6 µM
same,IC50,[4],33.2 µM
same,IC50,[5],35.6 µM
O=C(Nc1nc2ccc(Cl)cc2s1)c1cn(-c2ccccc2)nc1-c1ccccc1,IC50,[1],7.81 µM
same,IC50,[2],3.69 µM
same,IC50,[3],7.67 µM
same,IC50,[4],4.98 µM
same,IC50,[5],21.3 µM
O=C(Nc1nc2ccccc2s1)c1cn(-c2ccccc2)nc1-c1ccc(F)cc1,IC50,[1],9.06 µM
same,IC50,[2],7.13 µM
same,IC50,[3],9.01 µM
same,IC50,[4],10.7 µM
same,IC50,[5],33.4 µM
CNC(=O)c1ccccc1Sc1ccc2c(/C=C/c3ccccn3)n[nH]c2c1 [AXITINIB],Activity,[37],63.1 - 90.4%
O=C(Nc1nc2ccccc2s1)c1cn(-c2ccccc2)nc1-c1ccc(Cl)cc1,IC50,[1],13.7 µM
same,IC50,[2],7.75 µM
same,IC50,[3],10.3 µM
same,IC50,[4],11.5 µM
same,IC50,[5],39.6 µM
